Values after ≈ are worked out from the molar mass of the structure shown. Active and inactive are the calls of the source. The calls are words filed in the database; no cut-off is given here.
Columns and labels:
[1] = system: Klebsiella pneumoniae; assay: Antibacterial activity against Klebsiella pneumonia assessed as bacterial growth inhibition by broth microdilution method; format: functional
Summary of the method: (§1)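 MIC values reported in µg/mL, determined by broth microdilution in microdilution plates.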

[2] = system: Staphylococcus aureus; assay: Antibacterial activity against Staphylococcus aureus ATCC 29213 assessed as bacterial growth inhibition by broth microdilution method; format: functional; summary of the method: as §1
[3] = system: Escherichia coli; assay: Antibacterial activity against Escherichia coli assessed as bacterial growth inhibition by broth microdilution method; format: functional; summary of the method: as §1
[4] = system: Staphylococcus aureus; assay: Antibacterial activity against methicillin-resistant Staphylococcus aureus assessed as bacterial growth inhibition by broth microdilution method; format: functional
Summary of the method: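 MIC read by micro broth dilution; values given in μg/mL.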

[5] = system: Acinetobacter baumannii; assay: Antibacterial activity against Acinetobacter baumannii assessed as bacterial growth inhibition by broth microdilution method; format: functional; summary of the method: as §1
[6] = system: Staphylococcus aureus; assay: Antibacterial activity against Staphylococcus aureus ATCC 25923 assessed as bacterial growth inhibition by broth microdilution method; format: functional; summary of the method: as §1
[7] = system: Enterococcus faecalis; assay: Antibacterial activity against Enterococcus faecalis assessed as bacterial growth inhibition by broth microdilution method; format: functional; summary of the method: as §1
[8] = system: Staphylococcus aureus; assay: Antibacterial activity against Staphylococcus aureus assessed as bacterial growth inhibition by broth microdilution method; format: functional; summary of the method: as §1
[9] = system: Pseudomonas aeruginosa; assay: Antibacterial activity against Pseudomonas aeruginosa assessed as bacterial growth inhibition by broth microdilution method; format: functional; summary of the method: as §1
[10] = system: Pseudomonas aeruginosa; assay: Antibacterial activity against Pseudomonas aeruginosa ATCC 27853 assessed as bacterial growth inhibition by broth microdilution method; format: functional; summary of the method: as §1
[11] = system: Escherichia coli; assay: Antibacterial activity against Escherichia coli ATCC 25922 assessed as bacterial growth inhibition by broth microdilution method; format: functional; summary of the method: as §1
[12] = system: Staphylococcus aureus; assay: Antibacterial activity against methicillin-resistant Staphylococcus aureus measured after 13 passages by broth microdilution method; format: functional, organism-based

SMILES | MIC [1] | MIC [2] | MIC [3] | MIC [4] | MIC [5] | MIC [6] | MIC [7] | MIC [8] | MIC [9] | MIC [10] | MIC [11] | Activity [12]
CCCc1nccn1C(CO)CS(=O)(=O)c1ccc(N)cc1 (centres undefined) | 128 µg/mL (≈ 396 µM) | 128 µg/mL (≈ 396 µM) | 64 µg/mL (≈ 198 µM) | 8 µg/mL (≈ 24.7 µM) | 32 µg/mL (≈ 98.9 µM) | 64 µg/mL (≈ 198 µM) | 32 µg/mL (≈ 98.9 µM) | 128 µg/mL (≈ 396 µM) | 256 µg/mL (≈ 792 µM) | 32 µg/mL (≈ 98.9 µM) | 64 µg/mL (≈ 198 µM) | 
CC(=O)Nc1ccc(S(=O)(=O)CC(CO)n2ccnc2C(C)C)cc1 (centres undefined) | 64 µg/mL (≈ 175 µM) | 16 µg/mL (≈ 43.8 µM) | 64 µg/mL (≈ 175 µM) | 16 µg/mL (≈ 43.8 µM) | 32 µg/mL (≈ 87.6 µM) | 64 µg/mL (≈ 175 µM) | 32 µg/mL (≈ 87.6 µM) | 128 µg/mL (≈ 350 µM) | 256 µg/mL (≈ 700 µM) | 64 µg/mL (≈ 175 µM) | 64 µg/mL (≈ 175 µM) | 
CCn1cc(C(=O)O)c(=O)c2cc(F)c(N3CCNCC3)cc21 [NORFLOXACIN] | 256 µg/mL (≈ 802 µM) | 1 µg/mL (≈ 3.13 µM) | 512 µg/mL (≈ 1600 µM) | 8 µg/mL (≈ 25.1 µM) | 8 µg/mL (≈ 25.1 µM) | 1 µg/mL (≈ 3.13 µM) | 256 µg/mL (≈ 802 µM) | 8 µg/mL (≈ 25.1 µM) | 256 µg/mL (≈ 802 µM) | 16 µg/mL (≈ 50.1 µM) | 512 µg/mL (≈ 1600 µM) | inactive
Nc1ccc(S(=O)(=O)CC(CO)n2cnc(I)c2)cc1 (centres undefined) | 256 µg/mL (≈ 629 µM) | 64 µg/mL (≈ 157 µM) | 64 µg/mL (≈ 157 µM) | 64 µg/mL (≈ 157 µM) | 64 µg/mL (≈ 157 µM) | 64 µg/mL (≈ 157 µM) | 256 µg/mL (≈ 629 µM) | 64 µg/mL (≈ 157 µM) | 256 µg/mL (≈ 629 µM) | 32 µg/mL (≈ 78.6 µM) | 32 µg/mL (≈ 78.6 µM) | 
CCc1nc(I)cn1C(CO)CS(=O)(=O)c1ccc(NC(C)=O)cc1 (centres undefined) | 64 µg/mL (≈ 134 µM) | 64 µg/mL (≈ 134 µM) | 64 µg/mL (≈ 134 µM) | 128 µg/mL (≈ 268 µM) | 64 µg/mL (≈ 134 µM) | 64 µg/mL (≈ 134 µM) | 64 µg/mL (≈ 134 µM) | 64 µg/mL (≈ 134 µM) | 256 µg/mL (≈ 536 µM) | 32 µg/mL (≈ 67 µM) | 32 µg/mL (≈ 67 µM) | 
Nc1ccc(S(=O)(=O)CC(CO)n2ccnc2)cc1 (centres undefined) | 128 µg/mL (≈ 455 µM) | 64 µg/mL (≈ 227 µM) | 128 µg/mL (≈ 455 µM) | 16 µg/mL (≈ 56.9 µM) | 128 µg/mL (≈ 455 µM) | 64 µg/mL (≈ 227 µM) | 32 µg/mL (≈ 114 µM) | 32 µg/mL (≈ 114 µM) | 256 µg/mL (≈ 910 µM) | 64 µg/mL (≈ 227 µM) | 64 µg/mL (≈ 227 µM) | 
Cc1cn(C(CO)CS(=O)(=O)c2ccc(N)cc2)cn1 (centres undefined) | 32 µg/mL (≈ 108 µM) | 64 µg/mL (≈ 217 µM) | 64 µg/mL (≈ 217 µM) | 8 µg/mL (≈ 27.1 µM) | 16 µg/mL (≈ 54.2 µM) | 32 µg/mL (≈ 108 µM) | 16 µg/mL (≈ 54.2 µM) | 64 µg/mL (≈ 217 µM) | 128 µg/mL (≈ 433 µM) | 32 µg/mL (≈ 108 µM) | 64 µg/mL (≈ 217 µM) | 
Nc1ccc(S(=O)(=O)Nc2nccs2)cc1 [SULFATHIAZOLE] | 128 µg/mL (≈ 501 µM) | 512 µg/mL (≈ 2010 µM) | 256 µg/mL (≈ 1000 µM) | 64 µg/mL (≈ 251 µM) | 64 µg/mL (≈ 251 µM) | 512 µg/mL (≈ 2010 µM) | 512 µg/mL (≈ 2010 µM) | 512 µg/mL (≈ 2010 µM) | 128 µg/mL (≈ 501 µM) | 512 µg/mL (≈ 2010 µM) | 128 µg/mL (≈ 501 µM) | inactive
CC(=O)Nc1ccc(S(=O)(=O)CC(CO)n2cnc(Br)c2)cc1 (centres undefined) | 256 µg/mL (≈ 636 µM) | 32 µg/mL (≈ 79.5 µM) | 64 µg/mL (≈ 159 µM) | 8 µg/mL (≈ 19.9 µM) | 64 µg/mL (≈ 159 µM) | 64 µg/mL (≈ 159 µM) | 8 µg/mL (≈ 19.9 µM) | 64 µg/mL (≈ 159 µM) | 256 µg/mL (≈ 636 µM) | 32 µg/mL (≈ 79.5 µM) | 32 µg/mL (≈ 79.5 µM) | 
Nc1ccc(S(=O)(=O)CC(CO)n2cnc(Br)c2)cc1 (centres undefined) | 256 µg/mL (≈ 711 µM) | 64 µg/mL (≈ 178 µM) | 64 µg/mL (≈ 178 µM) | 16 µg/mL (≈ 44.4 µM) | 64 µg/mL (≈ 178 µM) | 64 µg/mL (≈ 178 µM) | 64 µg/mL (≈ 178 µM) | 64 µg/mL (≈ 178 µM) | 256 µg/mL (≈ 711 µM) | 32 µg/mL (≈ 88.8 µM) | 32 µg/mL (≈ 88.8 µM) | 
CC(=O)Nc1ccc(S(=O)(=O)CC(CO)n2ccnc2)cc1 (centres undefined) | 128 µg/mL (≈ 396 µM) | 32 µg/mL (≈ 99 µM) | 64 µg/mL (≈ 198 µM) | 32 µg/mL (≈ 99 µM) | 64 µg/mL (≈ 198 µM) | 64 µg/mL (≈ 198 µM) | 32 µg/mL (≈ 99 µM) | 64 µg/mL (≈ 198 µM) | 128 µg/mL (≈ 396 µM) | 64 µg/mL (≈ 198 µM) | 64 µg/mL (≈ 198 µM) | 
CCCc1nccn1C(CO)CS(=O)(=O)c1ccc(NC(C)=O)cc1 (centres undefined) | 128 µg/mL (≈ 350 µM) | 32 µg/mL (≈ 87.6 µM) | 64 µg/mL (≈ 175 µM) | 32 µg/mL (≈ 87.6 µM) | 32 µg/mL (≈ 87.6 µM) | 64 µg/mL (≈ 175 µM) | 16 µg/mL (≈ 43.8 µM) | 32 µg/mL (≈ 87.6 µM) | 256 µg/mL (≈ 700 µM) | 32 µg/mL (≈ 87.6 µM) | 64 µg/mL (≈ 175 µM) | 

From ChEMBL document CHEMBL4819149, “A facile reaction to access novel structural sulfonyl-hybridized imidazolyl ethanols as potential DNA-targeting antibacterial agents” (Bioorg Med Chem Lett, 2021)
